Experimental data from different studies.
Protocols differ between the studies behind these lines.
Target: Dual specificity mitogen-activated protein kinase kinase 2 (MAP2K2, Homo sapiens, UniProt P36507)

O=C(Nc1cnn(-c2csc(C(=O)NC3COC3)c2)c1)Nc1c(F)cccc1Cl — remaining activity (enzyme activity, inhibitor; 5 µM): 90.6%
O=C1Nc2ccc(Cl)cc2C1=Cc1cc(Cl)c(O)c(Cl)c1 — remaining signal (cell-free assay; 0.5 µM): 82%
O=C(NCc1ncc(C(F)(F)F)cc1Cl)c1ccc2c(c1)C1(CCS(=O)(=O)CC1)[C@@H](C1CC1)N2S(=O)(=O)c1ccc(F)cc1 — remaining binding (cell-free assay, competition with immobilised ligand; 1 µM): 78%
Cn1c2c(c3ccc(Cl)c(Cl)c31)C(C#N)C1(CCCC1)NC2=O (stereo not shown) — ΔTm (thermal stability, DSF; 10 µM): -0.4 °C
COc1cc2ncnc(Nc3ccc(Oc4ccccc4)cc3C)c2cc1OC — inhibition (enzyme activity, inhibitor; 1 µM): 41%
Cn1c2c(Cl)c(Cl)ccc2c2cn[nH]c(=O)c21 — ΔTm (thermal stability, DSF; 10 µM): -0.3 °C
CN(C)C(=O)Cn1cc(-c2nc([C@@](C)(c3ccc(-c4cnc(N)nc4)cc3)C3CC3)no2)cn1 — remaining binding (cell-free assay, competition with immobilised ligand; 1 µM): 86%
COc1cc(Nc2cnc(C#N)c(O[C@H](C)CN(C)C)n2)ncc1-c1cnn(C)c1 — remaining activity (enzyme activity, inhibitor, radiometric; 10 µM): 57%
Cc1ccc(C(=O)Nc2ccc(CN3CCN(C)CC3)c(C(F)(F)F)c2)cc1C#Cc1cnc2cccnn12 — remaining activity (enzyme activity, inhibitor; 23.5 nM): 97%
CCOc1cc(-c2nncn2C)ccc1Nc1ncc2cc(C)nc(NCC(C)(C)C)c2n1 — inhibition (enzyme activity, inhibitor, FRET; 1 µM): 18%
N#Cc1ccc(Nc2ccc3[nH]c(=O)[nH]c3c2)c(Cl)c1 — remaining binding (cell-free assay, competition with immobilised ligand; 1 µM): 93%
CN1CCC2(CC1)NC(=O)c1c(c3ccc(Cl)c(Cl)c3n1C)C2C#N (racemic) — ΔTm (thermal stability, DSF; 10 µM): -0.3 °C
CCCS(=O)(=O)Nc1ccc(F)c(C(=O)c2c[nH]c3ncc(-c4ccc(Cl)cc4)cc23)c1F — inhibition (enzyme activity, inhibitor; 1 µM): < 10%
N#CC1c2c([nH]c3c(Cl)c(Cl)ccc23)C(=O)NC12CCCCC2 (racemic) — ΔTm (thermal stability, DSF; 10 µM): -0.8 °C
CS(=O)(=O)Nc1cccc(-c2csc(NC(=O)CSc3nc4nccnc4c(=O)n3CCc3ccccc3)n2)c1 — inhibition (enzyme activity, inhibitor; 10 µM): -1%
Cc1ccc(C(=O)NCc2ccsc2)cc1C#Cc1cn(C(C)C)c2ncnc(N)c12 — activity vs control (enzyme activity, inhibitor; 1 µM): 81%
Oc1cccc(-c2nc(N3CCOCC3)c3oc4ncccc4c3n2)c1 — remaining activity (enzyme activity, inhibitor; 10 µM): 115%
CC(C)(C)c1nc2c(s1)c1nc(N)ncc1c1ccc(NS(=O)(=O)c3c(F)cccc3F)c(F)c12 — remaining activity (enzyme activity, inhibitor, radiometric; 1 µM): 92%
COc1cc(Cl)c(C(=O)N[C@@H](CN[C@H]2CC[C@@H](N)CC2)Cc2ccc(C#N)cc2)cc1-c1ccc(CN[C@H](C)c2ccc(C)cc2)o1 — remaining activity (enzyme activity, inhibitor; 1 µM): 115%
Cn1cc(Cl)c2c(Oc3c(F)cc(Nc4cc(Cl)nc(N)n4)cc3F)ccnc21 — remaining binding (cell-free assay, competition with immobilised ligand; 0.1 µM): 100%
Cn1c2c(c3ccc(Cl)c(Cl)c31)C(C#N)C(C)(C)NC2=O (stereo not shown) — ΔTm (thermal stability, DSF; 10 µM): -0.5 °C
O=S(=O)(NC1CCC(c2cc(F)ccc2F)(S(=O)(=O)c2ccc(Cl)cc2)CC1)C(F)(F)F (stereo not shown) — remaining binding (cell-free assay, competition with immobilised ligand; 1 µM): 100%
Cn1c2c(Cl)c(Cl)ccc2c2cc[nH]c(=O)c21 — ΔTm (thermal stability, DSF; 10 µM): -0.5 °C
FC(F)(F)Oc1cccc(-c2cnc3ccc(-c4ccncc4)nn23)c1 — activity vs control (enzyme activity, inhibitor, radiometric; 5 µM): 94%
C[C@H](NC(=O)c1cnc2n1[C@](C)(Cc1ccc(C#N)cc1)C(=O)N2c1cc(Cl)c(F)c(Cl)c1)C(=O)NC1(c2ccccn2)CC1 — remaining binding (cell-free assay, competition with immobilised ligand; 1 µM): 90%
C#Cc1cccc(Nc2ncnc3cc(OCCOC)c(OCCOC)cc23)c1 — remaining signal (cell-free assay; 0.5 µM): 105%
CS(=O)(=O)N1CCCC(NC(=O)[C@H](CCC2CCCCC2)NC(=O)c2ccc(CNc3ncnc4c3nnn4-c3ccccc3)cc2)C1 (stereo partly shown) — remaining binding (cell-free assay, competition with immobilised ligand; 0.1 µM): 90%
N#CC(=C(N)Sc1ccc(N)cc1)c1ccccc1C(F)(F)F — remaining signal (cell-free assay; 0.5 µM): 94.5%
CS(=O)(=O)N1CCCC(NC(=O)[C@H](CCC2CCCCC2)NC(=O)c2ccc(CNC(=O)c3cnc4ccccn34)cc2)C1 (stereo partly shown) — remaining binding (cell-free assay, competition with immobilised ligand; 0.1 µM): 100%
CC1(C)NC(=O)c2[nH]c3c(Cl)c(Cl)ccc3c2C1C#N (stereo not shown) — ΔTm (thermal stability, DSF; 10 µM): -0.4 °C
COc1cc(-c2cc(-c3ccc(N4CCNCC4)cc3)cnc2C)cc(OC)c1OC — inhibition (enzyme activity, inhibitor; 0.1 µM): 4%
